Here are results for 4 compounds from paper PMC2843780 (Bioorganic & medicinal chemistry letters, 2010).

pIC50: −log10 of the molar value. Like-named read-outs stand apart in the source and are kept apart here.

One assay has as its system M1. The settings on record: cited from earlier work; for pIC50: read-out: M1 IC50, MLSCN screen hit.
The next assay has as its target hM3 (Homo sapiens, UniProt P20309). Description: calcium mobilization assay, hM3 CHO-K1 cells. The class given is cell-based. In general terms: Calcium assays in cells follow changes in intracellular calcium, usually with a dye or a luminescent sensor.
In the next assay the target is T1, hM5 (Homo sapiens, UniProt P08912).
T1 sequence (P08912 1-532): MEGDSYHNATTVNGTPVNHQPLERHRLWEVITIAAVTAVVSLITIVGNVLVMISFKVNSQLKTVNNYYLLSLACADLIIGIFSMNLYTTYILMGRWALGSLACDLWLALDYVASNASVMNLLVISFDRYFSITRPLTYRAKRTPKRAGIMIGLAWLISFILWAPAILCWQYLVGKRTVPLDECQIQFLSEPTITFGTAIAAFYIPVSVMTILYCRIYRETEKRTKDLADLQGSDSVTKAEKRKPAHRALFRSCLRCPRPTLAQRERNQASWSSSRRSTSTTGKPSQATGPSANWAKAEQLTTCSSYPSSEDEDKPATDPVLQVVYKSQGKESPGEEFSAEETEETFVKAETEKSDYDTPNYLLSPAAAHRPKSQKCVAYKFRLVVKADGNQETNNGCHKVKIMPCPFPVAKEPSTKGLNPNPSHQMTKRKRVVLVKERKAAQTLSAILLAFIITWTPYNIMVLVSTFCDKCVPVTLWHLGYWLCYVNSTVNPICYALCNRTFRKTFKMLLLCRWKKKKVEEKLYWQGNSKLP
The assay can be described thus: calcium mobilization assay, hM5 CHO-K1 cells. The class given is cell-based. As to conditions: compound at 10 μM. The essentials:
(§1)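 CHO-K1 cells stably expressing human receptor (M2 line also stably transfected with Gqi5 chimeric G protein so it signals through calcium; M5 line without chimera) were plated overnight. Cells were loaded with 2 μM Fluo-4 AM in HBSS/20 mM HEPES/2.5 mM probenecid, pH 7.4, for 45 min at 37°C, then dye was replaced with buffer. Cells were pre-incubated with 10 μM test compound, then given sub-maximal acetylcholine or carbachol. Signal was normalized to baseline and expressed as % of maximal acetylcholine response.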

A further assay deals with T2, hM2 (Homo sapiens, UniProt P08172).
T2 sequence (P08172 1-466): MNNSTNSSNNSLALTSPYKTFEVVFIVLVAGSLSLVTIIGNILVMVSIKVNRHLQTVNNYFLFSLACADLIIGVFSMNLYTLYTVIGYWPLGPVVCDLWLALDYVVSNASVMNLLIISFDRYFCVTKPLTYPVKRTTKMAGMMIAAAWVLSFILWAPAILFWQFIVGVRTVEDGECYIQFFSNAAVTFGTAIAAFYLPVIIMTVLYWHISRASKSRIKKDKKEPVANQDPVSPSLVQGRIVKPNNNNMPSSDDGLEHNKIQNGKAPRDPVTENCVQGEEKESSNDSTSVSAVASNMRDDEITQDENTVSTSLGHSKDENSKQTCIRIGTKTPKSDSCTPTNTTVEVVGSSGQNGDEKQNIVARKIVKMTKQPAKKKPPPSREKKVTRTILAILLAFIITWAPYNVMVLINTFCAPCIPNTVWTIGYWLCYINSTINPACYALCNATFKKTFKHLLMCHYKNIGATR
Description: calcium mobilization assay, hM2 CHO cells with Gqi5 chimeric G protein. The settings on record: compound at 10 μM. Format: cell-based. A digest of the protocol: as §1

Sequence of hM3 (P20309 whole entry): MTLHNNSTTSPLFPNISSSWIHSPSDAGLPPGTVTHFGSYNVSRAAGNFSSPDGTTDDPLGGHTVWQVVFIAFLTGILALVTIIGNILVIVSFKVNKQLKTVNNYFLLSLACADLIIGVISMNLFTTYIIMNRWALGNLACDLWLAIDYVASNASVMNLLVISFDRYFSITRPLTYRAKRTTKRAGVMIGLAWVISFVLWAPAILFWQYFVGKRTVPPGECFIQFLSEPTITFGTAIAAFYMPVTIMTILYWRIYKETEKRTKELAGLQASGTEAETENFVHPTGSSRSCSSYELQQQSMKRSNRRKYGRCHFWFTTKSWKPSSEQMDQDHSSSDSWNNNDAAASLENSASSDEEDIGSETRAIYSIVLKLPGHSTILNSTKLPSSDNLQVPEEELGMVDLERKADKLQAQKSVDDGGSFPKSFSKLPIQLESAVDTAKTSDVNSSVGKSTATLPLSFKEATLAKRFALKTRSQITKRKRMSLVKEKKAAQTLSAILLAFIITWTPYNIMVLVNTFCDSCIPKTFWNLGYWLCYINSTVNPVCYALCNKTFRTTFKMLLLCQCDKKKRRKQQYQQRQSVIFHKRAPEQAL

Take `CCN1CCN(c2ccc(NC(=O)CCC3CCCC3)cc2Cl)CC1` [Compound 5]: the “selectivity versus M4” value with M1 (M1 over M4) is reported as more than 340 fold. The pIC50 with M1 was 6.36.
In the case of `CCN1CCN(c2ccc(NC(=O)c3ccccc3)cc2Cl)CC1` [Compound 6], in the assay on M1 (M1 over M2-M5), the “selectivity versus M2-M5” value is on record as more than 30 fold. Moreover, the negative logarithm of the IC50 (pIC50) in the assay on M1 (original sample) was 5.30.
Regarding `CCN1CCN(c2ccc(NC(=O)c3ccccc3Cl)cc2Cl)CC1` [Compound 8a], on hM3, the negative-log IC50 (pIC50) was 5.09.
`CCN1CCN(c2ccc(NC(=O)c3cc(C(F)(F)F)cc(C(F)(F)F)c3)cc2Cl)CC1` [Compound 8i]: the “effect on an ACh EC80 on M5” value on hM5 is “little effect”. In addition, at hM2, the “effect on an ACh EC80 on M2” value was “little effect”. Further, the “effect on an ACh EC80 on M3” value on hM3 (compound at 10 μM) is “little effect”.

As a reminder, the pIC50 is −log10 of the IC50, conventionally taken in molar units.
